Ba/F3 V617F tox = lowers viability of Ba/F3 cells expressing EpoR and JAK2V617F. ATP luminescence. inhibition, % at 5.6 µM. 1.1% of 220,000 active. AID 1446;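 active = inhibition above the campaign mean plus 3 SD over all tested compounds, cut at about 24% in these data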;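 also: cytokine-independent growth of Ba/F3 cells driven by EpoR plus mutant JAK2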
APP transl inh = APP translation inhibition | SH-SY5Y APP 5'UTR-luciferase reporter, luminescence | inhibition, % at 2 µM | 0.82% of 190,000 active | AID 1285;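 active = inhibition above a set limit, derived from the sample mean plus 3 SD, cut at about 45% in these data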
MT stabilizer = stabilizes microtubules in HeLa cells; 0.83% of 200,000 active; HeLa tubulin immunostaining HCS, 24 h; share of cells brighter than vehicle mean+2SD; % tubulin-high responders, % at 10 µM;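 active = plate Z-score above 3 for both tubulin-high and condensed-nucleus cell shares, with cell loss under 80%, at 10 µM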;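 also: anti alpha tubulin signal scored within the nucleus-defined area of each cell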
bCat nuc transl = alters nuclear translocation of beta-catenin in HeLa cells. immunofluorescence imaging. nuclear translocation activity, % at 5 µM. 0.3% of 190,000 active;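 active = nuclear translocation activity above 50% at 5 µM, with a well cell count of 50 or more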;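 also: per-cell ratio of nuclear to cytoplasmic median beta-catenin stain intensity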
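test system = HeLa cells, endogenous beta-catenin | dosing = single 5 µM dose plus 0.02–20 µM confirmation series | times = compound treatment 24 h, 37°C, 5% CO2 | technique = beta-catenin immunofluorescence imaging with DAPI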
L major viab = inhibitors of Leishmania major promastigote growth; AID 1063; inhibition, % at 10 µM; Leishmania major promastigotes, resazurin fluorescence viability; 9% of 200,000 active; in the data active = inhibition above about 50%;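 also: promastigotes grown with compound for 44 hours at 28 °C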
BaF3 parental = reduces parental Ba/F3 cell viability, JAK2V617F counter-screen; CellTiter-Glo ATP luminescence; inhibition, % at 5.6 µM; 1.1% of 220,000 active;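 active = inhibition above a per-campaign cutoff, the mean inhibition of all tested compounds plus 3 SD, cut at about 27% in these data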
Numbers stand for hits; i = inactive; nt = not tested or not shown. Compounds with a hit are over-represented: about 9.6% of the library has one in this group of screens.

SMILES	Ba/F3 V617F tox	APP transl inh	MT stabilizer	bCat nuc transl	L major viab	BaF3 parental
CCn1c(=O)cc(SCC(=O)N2CCN(c3ccccn3)CC2)c2ccccc21	i	i	i	nt	i	i
CCOC(=O)CC(=O)CSc1nc2ccccc2c(=O)n1-c1ccc(C(=O)NCCOC)cc1	i	i	i	i	i	i
COc1ccc(/C=C/C(=O)c2ccccc2)cc1COc1ccccc1F	i	i	i	nt	62.1	i
CC(Oc1ccc(Cl)cc1Cl)C(=O)Nc1cccnc1 (configuration not stated)	i	i	i	i	i	i
COc1ccc(CN(C(=O)c2oc3ccccc3c2C)C2CCS(=O)(=O)C2)cc1 (configuration not stated)	i	i	i	nt	54.2	i
COc1ccc2cc3cc(C(=O)NCCCN4CCOCC4)oc3nc2c1	i	i	i	nt	98	i
COc1cccc(/C=N/NC(=O)c2ccc(=O)n(C)c2)c1OC	i	i	i	i	i	i
O=C(NCc1nc2ccccc2[nH]1)c1ccc(Cl)c(S(=O)(=O)N2CCCC2)c1	i	i	i	i	i	i
Cc1cc(C(=O)COC(=O)c2ccc(CO)cc2)c(C)n1CC1COc2ccccc2O1 (configuration not stated)	i	i	i	nt	55	i
O=C(/C=C/c1ccncc1)c1ccc2c(c1)OCCO2	i	i	i	i	100	i
CC#CC[N+](C)(C)CCCCCCCC	66	nt	nt	i	nt	63
COc1cc(C2SCC(=O)N2CCCN(C)C)cc(OC)c1OC (configuration not stated)	i	i	i	i	i	i
COc1cc(C#CC#CCN2CCCCC2)ccc1O	i	i	i	i	86.3	i
CC(=O)Nc1ccc(C(=S)NCCCO)cc1	i	i	i	i	i	i
Cc1ccc(Cn2nnnc2CN2CCC(O)(c3cccnc3)CC2)cc1	i	i	i	i	53.1	i
CCOC(=O)c1c(NC(=O)CSc2nc3ccccc3o2)sc(C(C)=O)c1C	i	i	i	i	i	i
CCC(=O)Nc1ccc2c(c1)ncn2-c1ccc(C)cc1	i	i	i	i	i	i
CC1Cc2ccccc2N1C(=O)c1nn(C)cc1Br (configuration not stated)	i	i	i	i	i	i
Cc1ccc2cc(/C=C(\C#N)C(N)=O)c(N3CCCCC3)nc2c1	i	i	i	nt	i	i
COc1ccc(/C=N/NC(=O)Cn2c(Cc3ccc(OC)c(OC)c3)nc3ccccc32)cc1	i	i	i	i	i	i
COc1ccc(NC(=O)CC2C(=O)N(Cc3ccccc3)C(=S)N2CCN2CCOCC2)cc1 (configuration not stated)	i	i	i	i	98	i
C=CCOc1c(Br)cc(CNc2ccc(NC(=O)C(C)C)cc2)cc1OCC	i	i	i	i	97	i
C#CCOc1c(Br)cc(/C=N\NC(=O)CN2CCOCC2)cc1OCC	i	i	i	i	i	i
COc1c(Br)cc(C(N)=O)cc1OCc1ccccc1	i	i	i	i	i	i
CCC1Oc2ccc(C)cc2N(CC(=O)N(Cc2cccnc2)Cc2cccc(F)c2)C1=O (configuration not stated)	i	i	i	i	92.5	i
SMILES	Ba/F3 V617F tox	APP transl inh	MT stabilizer	bCat nuc transl	L major viab	BaF3 parental
Cc1[nH]c(=O)[nH]c(=O)c1S(=O)(=O)N1c2ccc(F)cc2CCC1C (configuration not stated)	i	i	i	i	i	i
COC(=O)CN1C(=S)N(c2ccc(Cl)cc2)C(=O)C1CC(=O)Nc1ccccc1 (configuration not stated)	i	i	i	i	64	i
CCOC(=O)c1cc(-c2ccc(OC)cc2OC)nn1-c1ccc(C(=O)O)cc1	i	i	i	i	i	i
CCc1nc(CN2CCN(c3cc(C(F)(F)F)ccn3)CC2)c(C)[nH]1	i	nt	nt	i	nt	i
N=c1ccn(Cc2ccc(F)cc2)cc1	70	nt	nt	i	nt	61
CC(Oc1cccc2c1OC(C)(C)C2)C(=O)O (configuration not stated)	i	67	i	i	i	i
CCCCNC(=O)CC(=O)Nc1ccccc1C(=O)O	i	i	i	i	i	i
Cc1cc(C(=O)CSc2nc3ccccc3c(=O)n2C)c(C)n1CC1CCCO1 (configuration not stated)	59	i	i	i	i	69
COc1n[nH]c(C(=O)Nc2nc3ccccc3s2)c1[N+](=O)[O-]	i	i	i	i	70	i
Cc1ccccc1NC(=O)N1CCCC(c2nc(-c3ccc(F)cc3)no2)C1 (configuration not stated)	i	i	i	i	i	i
CCNc1nc(SCCOc2ccc(Cl)cc2Cl)nc(N(C)C)n1	i	i	i	i	56	i
Cc1nn(-c2ccccc2)c(C)c1/C=N/NC(=O)CSc1nnc(SCc2cccc3ccccc23)s1	i	i	i	i	97	i
COc1cc(CNn2cnnc2)ccc1OCC(=O)NC1CCCCC1	i	64.4	i	nt	i	i
CCCCCOc1ccc(CN2CCOCC2)cc1Cl	i	i	i	i	86.2	i
N/C(=N\OC(=O)Cc1ccccc1[N+](=O)[O-])c1cccnc1	i	i	i	i	i	i
Cc1cc(C)cc(NC(=S)NC2CC3CCC(C2)N3Cc2ccco2)c1 (configuration not stated)	i	i	i	i	90	i
Cc1cccc(N=Cc2cc3c(cc2[N+](=O)[O-])OCO3)c1	i	i	i	i	i	i
COc1ccc(CNC(=O)C2CCC(CNc3nc(=S)[nH]c4ccccc34)CC2)cc1 (configuration not stated)	i	i	i	i	i	i
CCn1c(=O)c(C(=O)CN2CCN(S(=O)(=O)c3ccc(C)cc3C)CC2)c(N)n(Cc2ccccc2)c1=O	i	i	i	i	58	i
COc1ccccc1OCCSc1nc2ccccc2c(=O)[nH]1	i	i	i	i	i	95.4
CCCCN(CC)S(=O)(=O)c1ccc(C(=O)Nc2nnc(-c3cccs3)o2)cc1	i	i	i	nt	98.7	i
O=C(Oc1cncc(Cl)c1)c1ccco1	i	i	i	i	i	i
Cc1ccc(C(=O)Nc2cccc(-c3nc4ncccc4o3)c2)cc1	i	nt	nt	i	nt	i
COc1ccc(S(=O)(=O)N(CC(=O)N2CCN(c3ccccc3OC)CC2)c2ccccc2)cc1	i	i	i	i	91	i
COc1ccc(CCNC(=O)COC(=O)CCC(=O)c2ccc(F)cc2)cc1OC	i	i	i	i	i	i
SMILES	Ba/F3 V617F tox	APP transl inh	MT stabilizer	bCat nuc transl	L major viab	BaF3 parental
CC(C)(C)c1cccc(OCCCSc2ncccn2)c1	i	i	i	i	i	i
Cc1cc[n+](-c2ccccc2)c2ccccc12	67.8	i	i	i	i	65.2
COC(=O)CC1C(=O)NCCN1C(=O)c1ccc(S(=O)(=O)N2CCOCC2)cc1 (configuration not stated)	i	i	i	i	i	i
COC(=O)Nc1ccc(S(=O)(=O)N2CCCC(C(=O)NC3CCS(=O)(=O)C3)C2)cc1 (configuration not stated)	i	i	i	nt	58	i
COc1ccc(NS(=O)(=O)c2cc(NC(=O)/C=C/c3ccccc3OC)ccc2N2CCCCC2)cc1	i	i	i	i	i	i
CCOc1cccc(/C=N/Nc2nc(N3CCCC3)nc(N3CCCC3)n2)c1O	i	nt	nt	i	nt	i
CC1CCN(C(C)C(=O)Nc2ccccc2-c2ccccc2)CC1 (configuration not stated)	i	i	i	i	51	i
